The results in this text go back to ChEMBL document CHEMBL4808231, “Development of curcumin-based amyloid β aggregation inhibitors for Alzheimer's disease using the SAR matrix approach” (Bioorg Med Chem, 2021).

Calls of active or inactive are those of the source. No cut-off for these calls is given here.

A short description of test [1]: Neurotoxicity in mouse N2a cells assessed as cell viability for 24 hrs by MTT assay. Type of test: cell-based. In a few lines: (§1)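 N2A or U87 MG cells (8x10^3/well, DMEM + 10% FBS, grown overnight at 37 °C, 5% CO2) treated 24 h with compound at 1, 5, 10, 25, 50, 100 and 200 µM. MTT 0.5 mg/mL for 3 h, DMSO added, absorbance read at 550 nm. IC50 from semi-log dose-response plots; mean ± s.d. of three independent experiments in triplicate.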
(Tetrazolium assays rely on reduction of a dye to a coloured formazan, in cell work by metabolically active cells.)

Test [2] in a line: Neurotoxicity in human U87 MG cells assessed as cell viability for 24 hrs by MTT assay. Conditions: U-87 MG. In kind it is cell-based, U-87MG ATCC. The gist of the method:
as §1

Test [3] can be described thus: Inhibition of human amyloid beta 42 aggregation assessed as decreasing in fluorescence intensity for 3 hrs by ThT fluorescence assay. In a few lines:
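Aβ42 monomer (20 µM final) plus ThT (20 µM final, diluted in PBS pH 7.4) and serial 10-fold compound dilutions (1 to 0.00001 µM), 37 °C for 3 h with 15 s shaking every 5 min. Fluorescence read at ex 430/em 480 nm and corrected against a PBS+ThT blank. IC50 taken from intensity at half Vmax versus concentration; mean ± s.d. of triplicates.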

The next test deals with N2a. In words: Neuroprotective effect against amyloid beta-induced cytotoxicity in mouse N2a cells assessed as cell viability measured after 3 hrs by MTT assay (reference value: 55%). Type of test: functional.
In test [4] the target is Amyloid-beta precursor protein (Homo sapiens) (UniProt P05067). In words: Inhibition of amyloid beta (unknown origin) aggregation assessed as increase in generation of amyloid beta oligomers at 10 uM incubated for 30 mins by negative staining TEM imaging analysis. In a few lines:
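Aβ monomer stock (500 µM in 2 mM NaOH, centrifuged supernatant) diluted to 5 µM, incubated alone or with compound in PBS pH 7.4 at 37 °C for 30 min. Sample applied to plasma-hydrophilised carbon grid for 1 min at RT, washed with water, stained 1 min with 1% Nano-W, imaged by TEM at 200 kV.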

Sequence of Amyloid-beta precursor protein (Homo sapiens) (P05067 whole entry): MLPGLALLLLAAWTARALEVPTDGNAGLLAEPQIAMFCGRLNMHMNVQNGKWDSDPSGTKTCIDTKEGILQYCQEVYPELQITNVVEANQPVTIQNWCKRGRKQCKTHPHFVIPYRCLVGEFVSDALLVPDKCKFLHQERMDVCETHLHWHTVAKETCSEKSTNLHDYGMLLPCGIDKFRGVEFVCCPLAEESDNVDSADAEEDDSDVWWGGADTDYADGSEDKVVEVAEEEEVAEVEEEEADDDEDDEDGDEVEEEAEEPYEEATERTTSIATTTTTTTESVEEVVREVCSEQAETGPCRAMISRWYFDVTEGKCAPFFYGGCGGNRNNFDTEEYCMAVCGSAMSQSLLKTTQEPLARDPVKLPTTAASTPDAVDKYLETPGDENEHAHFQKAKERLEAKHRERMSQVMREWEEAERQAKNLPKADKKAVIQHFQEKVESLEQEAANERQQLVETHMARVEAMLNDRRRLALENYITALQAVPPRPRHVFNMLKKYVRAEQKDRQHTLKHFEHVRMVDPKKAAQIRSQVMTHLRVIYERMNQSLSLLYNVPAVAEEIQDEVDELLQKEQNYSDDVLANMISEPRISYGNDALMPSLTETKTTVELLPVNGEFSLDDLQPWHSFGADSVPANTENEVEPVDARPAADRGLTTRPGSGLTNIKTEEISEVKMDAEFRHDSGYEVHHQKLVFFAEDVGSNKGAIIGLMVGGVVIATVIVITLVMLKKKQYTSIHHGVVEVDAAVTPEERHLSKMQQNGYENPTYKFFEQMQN

The IC50 is the concentration at which inhibition is half-maximal. Consider `COc1cc(/C=C/C(=O)CC(=O)/C=C/c2ccc(OCC(=O)OC(C)(C)C)c(C(F)(F)F)c2)ccc1O`, for which the IC50 was more than 100000 nM in test [1], more than 100000 nM in test [2] and 55 nM in test [3]. Also, in the test with N2a, the Activity was more than 90%.

As to `COC(=O)COc1ccc(/C=C/C(=O)CC(=O)/C=C/c2ccc(OCC(=O)OC)c(C(F)(F)F)c2)cc1OC`, in test [3], the IC50 came to 55 nM. Consider `COc1cc(/C=C/C(=O)CC(=O)/C=C/c2ccc(OCC(=O)O)c(C(F)(F)F)c2)ccc1O`, for which, in test [3], the IC50 was found to be 698 nM. For the molecule `COC(=O)COc1ccc(/C=C/C(=O)CC(=O)/C=C/c2ccc(O)c(OC)c2)cc1OC`, in test [3], the IC50 was 29 nM. Turning to `COc1cc(/C=C/C(=O)CC(=O)/C=C/c2ccc(O)c(OC)c2)ccc1O` [CURCUMIN], the IC50 in test [1] came to 22600 nM; in test [2], 18400 nM; in test [3] it was 693 nM.

With `O=C(/C=C/c1cccc(C(F)(F)F)c1)CC(=O)/C=C/c1ccc(O)c(C(F)(F)F)c1`, in test [3], the IC50 worked out at 18 nM. Take `COc1cc(/C=C/C(=O)CC(=O)/C=C/c2cccc(C(F)(F)F)c2)ccc1O`: the 50% inhibitory concentration (IC50) in test [1] came out at 65700 nM; in test [2] it was 88700 nM; in test [3] it was 13 nM.

Turning to `COC(=O)COc1ccc(/C=C/C(=O)CC(=O)/C=C/c2ccc(O)c(OC)c2)cc1C(F)(F)F`, the results for the IC50 in test [1], in test [2] and in test [3] were 38700 nM, 90000 nM and 7 nM, respectively. Besides, the inhibition entry in test [4] was “Active”. In the test with N2a, the Activity came out at 70%. As to `COC(=O)COc1ccc(/C=C/C(=O)CC(=O)/C=C/c2cccc(C(F)(F)F)c2)cc1OC`, the IC50 in test [3] was determined as 46 nM. The same measure, in the same setting: the same measure for `COC(=O)COc1ccc(/C=C/C(=O)CC(=O)/C=C/c2ccc(O)c(C(F)(F)F)c2)cc1OC`: 22 nM; for `COC(=O)COc1ccc(/C=C/C(=O)CC(=O)/C=C/c2ccc(O)c(C(F)(F)F)c2)cc1C(F)(F)F`: 109 nM; for `Nc1c2c(nc3ccccc13)CCCC2` [TACRINE]: 22 nM. Still for that read-out and setting: the same measure for `COc1cc(/C=C/C(=O)CC(=O)/C=C/c2ccc(O)c(C(F)(F)F)c2)ccc1O`: 52 nM.
